The text below walks through data of ChEMBL document CHEMBL4038301 (J Med Chem, 2017).

Data set [1] concerns Rattus norvegicus. The data set is described as follows: Terminal half life in Sprague-Dawley rat at 1 mg/kg, iv up to 24 hrs post dose by LC/MS/MS analysis. Format: ADME, organism-based. The following applies: in vivo. In short, it runs like this:
(§1)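 Male Sprague–Dawley rats (250–350 g, n=2), dual-cannulated (carotid artery and jugular vein). Dosed 1.0 mg/kg IV into the jugular vein in 10% ethanol, 50–70% PEG 400 and 20–40% saline.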

The test system of data set [2] is Rattus norvegicus. The data set is described as follows: MRT in Sprague-Dawley rat at 1 mg/kg, iv up to 24 hrs post dose by LC/MS/MS analysis. Format: ADME, organism-based. To be noted: in vivo.
In data set [3] the test system is Rattus norvegicus. The data set is described as follows: Volume of distribution at steady state in Sprague-Dawley rat at 1 mg/kg, iv up to 24 hrs post dose by LC/MS/MS Analysis. It is filed as ADME, organism-based. To be noted: in vivo. In short, it runs like this:
as §1

Data set [4] can be described thus: Total plasma concentration in Sprague-Dawley rat at 10 mg/kg, po after 1 hr post dose by LC/MS/MS analysis. Format: ADME, organism-based.
Data set [5] in a line: Total drug level in Sprague-Dawley rat brain at 10 mg/kg, po after 1 hr post dose by LC/MS/MS analysis. Format: ADME, organism-based. The following applies: read-out: Drug uptake.
The next data set deals with Plasma. The data set is described as follows: Unbound plasma concentration in Sprague-Dawley rat at 10 mg/kg, po after 1 hr post dose by LC/MS/MS analysis. It is filed as ADME, organism-based. To be noted: in vivo.
In data set [6] the test system is Brain. The data set is described as follows: Unbound drug level in Sprague-Dawley rat brain at 10 mg/kg, po after 1 hr post dose by LC/MS/MS analysis. Format: ADME, organism-based. To be noted: in vivo.
The test system of data set [7] is Rattus norvegicus. The data set is described as follows: Tmax in Sprague-Dawley rat at 10 mg/kg administered via nasogastric gavage up to 24 hrs by LC/MS/MS analysis. The following applies: in vivo, po. It is filed as ADME, organism-based.
For data set [8], the system named is Rattus norvegicus. The data set is described as follows: Cmax in Sprague-Dawley rat at 10 mg/kg, administered via nasogastric gavage up to 24 hrs by LC/MS/MS analysis. To be noted: in vivo, po. Also on record: dose 10 mg/kg, route nasogastric. It is filed as ADME, organism-based.
In data set [9] the test system is Rattus norvegicus. The data set is described as follows: AUC in Sprague-Dawley rat at 10 mg/kg, administered via nasogastric gavage up to 24 hrs by LC/MS/MS analysis. Format: ADME, organism-based. Details: time < 24 hr, dose 10 mg/kg, route nasogastric. The following applies: in vivo, po.
Data set [10] has as its system Rattus norvegicus. The data set is described as follows: Oral bioavailability in Sprague-Dawley rat at 10 mg/kg, administered via nasogastric gavage up to 24 hrs by LC/MS/MS analysis. It is filed as ADME, organism-based. The following applies: in vivo.
For data set [11], the system named is Cynomolgus monkey. The data set is described as follows: (§2) Terminal half life in cynomolgus monkey at 0.5 mg/kg, iv up to 24 hrs by LC/MS/MS analysis. Format: ADME, organism-based, Macaca fascicularis. To be noted: in vivo, 24 h.
Data set [12] relates to Cynomolgus monkey. The data set is described as follows: MRT in cynomolgus monkey at 0.5 mg/kg, iv up to 24 hrs by LC/MS/MS analysis. It is filed as ADME, organism-based, Macaca fascicularis. To be noted: in vivo.
A short description of data set [13]: Plasma clearance in cynomolgus monkey at 0.5 mg/kg, iv up to 24 hrs by LC/MS/MS analysis. Format: ADME, organism-based, Macaca fascicularis.
Data set [14] has as its system Cynomolgus monkey. The data set is described as follows: Cmax in cynomolgus monkey at 5 mg/kg administered via nasogastric gavage up to 24 hrs by LC/MS/MS analysis. It is filed as ADME, organism-based, Macaca fascicularis. Details: dose 5 mg/kg, route nasogastric. To be noted: in vivo, po.
Data set [15] relates to Cynomolgus monkey. The data set is described as follows: AUC in cynomolgus monkey at 5 mg/kg administered via nasogastric gavage up to 24 hrs by LC/MS/MS analysis. It is filed as ADME, organism-based, Macaca fascicularis. Also on record: dose 5 mg/kg, time < 24 hr, route nasogastric. To be noted: in vivo, po.
The test system of data set [16] is Cynomolgus monkey. The data set is described as follows: Oral bioavailability in cynomolgus monkey at 5 mg/kg administered via nasogastric gavage up to 24 hrs by LC/MS/MS analysis. It is filed as ADME, organism-based, Macaca fascicularis. To be noted: in vivo.
Data set [17] is described as follows: Apparent permeability across apical to basolateral side in MDCK cells expressing human MDR1 at 2 uM after 30 mins by LC-MS/MS. It is filed as ADME, cell-based, Canis lupus familiaris. The following applies: dog, 0.5 h.
Data set [18] in a line: Apparent permeability across basolateral to apical side in MDCK cells expressing human MDR1 at 2 uM after 30 mins by LC-MS/MS. Format: ADME, cell-based, Canis lupus familiaris. The following applies: dog, 0.5 h.
Data set [19] is described as follows: Apparent permeability across apical to basolateral side in human Caco2 cells at 2 uM after 10 mins by LC-MS/MS. The following applies: caco-2, 10 min. Format: ADME, cell-based. Background: Caco-2 monolayers are a common model of the intestinal barrier.
Data set [20] in a line: Intrinsic clearance in human cryopreserved hepatocytes assessed per million cells at 5 uM measured after 15 to 120 mins by LC/MS/MS analysis. It is filed as ADME, cell-based, Hepatocyte. In short, it runs like this: (§3)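 Pooled human cryopreserved hepatocytes (19 donors, mixed gender), thawed and resuspended in KHB. Compound 5 µM final, shaken at 37 °C. Aliquots quenched in acetonitrile with carbamazepine at 0, 15, 30, 60 and 120 min. Percent parent remaining measured by LC/MS/MS. Midazolam served as positive control.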

The nature of data set [21]: Half life in human cryopreserved hepatocytes at 5 uM measured by LC/MS/MS analysis. It is filed as ADME, cell-based, Hepatocyte. In short, it runs like this: as §3
The nature of data set [22]: Drug level in Harlan CD1 mouse brain at 3 mg/kg, ip at 15 mins. It is filed as ADME, organism-based. The following applies: read-out: Drug uptake.
Data set [23] in a line: Drug metabolism in cynomolgus monkey hepatic S9 fraction assessed as AO-mediated metabolite formation by LC/MS analysis. Format: ADME, Macaca fascicularis, Liver.
Data set [24] deals with Brain. The data set is described as follows: Unbound concentration in Harlan CD1 mouse brain at 3 mg/kg, ip at 15 mins by equilibrium dialysis method. Format: ADME, organism-based. The following applies: in vivo. In general terms: In equilibrium dialysis only unbound substance equilibrates across the membrane.
A short description of data set [25]: Plasma clearance in cynomolgus monkey at 0.2 mg/kg, iv up to 24 hrs by LC/MS/MS analysis. It is filed as ADME, organism-based, Macaca fascicularis.
Data set [26] can be described thus: Ratio of unbound drug level in Sprague-Dawley rat brain to plasma at 10 mg/kg, po after 1 hr post dose by LC/MS/MS analysis. It is filed as ADME, organism-based.
A short description of data set [27]: as §2. It is filed as ADME, organism-based, Macaca fascicularis. To be noted: in vivo, read-out: beta t1/2.
Data set [28] can be described thus: Ratio of drug level in Sprague-Dawley rat brain to plasma at 10 mg/kg, po after 1 hr post dose by LC/MS/MS analysis. It is filed as ADME, organism-based.

Take `Cc1cc(Oc2cncnc2)cc(C(=O)Nc2ccc(F)cn2)n1`: the “beta t1/2” value was 6.5 h in the data set on Rattus norvegicus [1] and 5.03 h in the data set on Cynomolgus monkey [11]. The MRT is 1.55 h with Rattus norvegicus [2] and 2.72 h with Cynomolgus monkey [12]. Besides, the Vdss with Rattus norvegicus [3] is 1.8 L/kg. For the same molecule, the concentration at 1 h was found to be 3000 nM in data set [4] and 2580 nM in [5]. Further, the “Cp(f)” value in the data set on Plasma amounted to 318 nM. Moreover, the “Drug uptake(free)” value in the data set with Brain [6] amounted to 201 nM; in the data set on Brain [24], 115 nM. Moreover, the Tmax with Rattus norvegicus [7] amounted to 0.5 h. For the same molecule, the values for the Cmax in the data set with Rattus norvegicus [8] and with Cynomolgus monkey [14] were 4340 nM and 1720 nM, respectively. Further, the AUC worked out at 14.6 µM·h in the data set on Rattus norvegicus [9] and 7.32 µM·h in the data set on Cynomolgus monkey [15]. Also, the F with Rattus norvegicus [10] was 53%; with Cynomolgus monkey [16] it was 44%. The molecule also had a clearance in data set [13] of 15.5 mL/min/kg. The values for the Papp in data set [17], in data set [18] and in [19] were 6.2 ×10⁻⁶ cm/s, 7.2 ×10⁻⁶ cm/s and 6.5 ×10⁻⁶ cm/s, respectively. Also, in data set [20], the CLH was 1.43 µL/min. This molecule had a t1/2 in data set [21] of 5.37 h. Also, the concentration at […] in data set [22] was determined as 1480 nM. Further, the Drug metabolism result in [23] was “Metabolite_Detected”.
Consider `Cc1cc(Oc2cncc(F)c2)cc(C(=O)Nc2cccc(F)n2)n1`, for which, in the data set with Rattus norvegicus [1], the “beta t1/2” value was determined as 1.37 h. The same molecule came in with an MRT in the data set on Rattus norvegicus [2] of 2.62 h. The molecule further had a Vdss with Rattus norvegicus [3] of 11 L/kg.
For the molecule `Cc1csc(NC(=O)c2cc(F)cc(Oc3cncnc3)c2)n1`, the F in the data set with Rattus norvegicus [10] was < 5%. This molecule also registered a clearance in [25] of 24 mL/min/kg.
`CCc1cccc(NC(=O)c2cc(Oc3cncnc3)cc(C)n2)n1`: the “beta t1/2” value in the data set on Rattus norvegicus [1] is 6.73 h. This molecule also came in with an MRT with Rattus norvegicus [2] of 1.33 h. In addition, in the data set on Rattus norvegicus [3], the Vdss came out at 6.6 L/kg.
Consider `Cc1cc(Oc2cncc(F)c2)cc(C(=O)Nc2ccc(F)cn2)n1`, for which the “beta t1/2” value with Rattus norvegicus [1] is 4.68 h. Moreover, the MRT was 3.47 h in the data set on Rattus norvegicus [2] and 5.05 h in the data set on Cynomolgus monkey [12]. Also, in the data set with Rattus norvegicus [3], the Vdss stood at 1.9 L/kg. Also, the “Cp(f)” value with Plasma is recorded as 38.6 nM. Moreover, the “Drug uptake(free)” value in the data set on Brain [6] is 31.6 nM. In addition, the “K(p,uu,brain)” value in [26] turned out to be 0.82. Besides, the Tmax with Rattus norvegicus [7] came out at 1.5 h. The Cmax stood at 3330 nM in the data set on Rattus norvegicus [8] and 1360 nM with Cynomolgus monkey [14]. For the same molecule, the AUC in the data set with Rattus norvegicus [9] came out at 38 µM·h; with Cynomolgus monkey [15], 6.43 µM·h. The F in the data set on Rattus norvegicus [10] was 71%; in the data set with Cynomolgus monkey [16], 35%. Moreover, in data set [27], the half-life was determined as 9.38 h. The clearance in data set [13] worked out at 13.3 mL/min/kg.
Turning to `Cc1cc(Oc2cnc(C)nc2)cc(C(=O)Nc2ccc(F)cn2)n1`, the “beta t1/2” value in the data set on Rattus norvegicus [1] worked out at 3.82 h. The same molecule came in with an MRT in the data set with Rattus norvegicus [2] of 3.18 h. Further, the distribution volume (Vdss) in the data set with Rattus norvegicus [3] came to 1.2 L/kg. Also, the results for the concentration at 1 h in data set [4] and in data set [5] were 4820 nM and 3220 nM, respectively. Moreover, in data set [28], the BPR was 0.67. In the data set on Plasma, the “Cp(f)” value was determined as 390 nM. Also, the “Drug uptake(free)” value in the data set with Brain [6] amounted to 142 nM. Moreover, the “K(p,uu,brain)” value in [26] was found to be 0.36.
In the case of `Cc1cccc(NC(=O)c2cc(Oc3cncc(F)c3)cc(C)n2)n1`, the “beta t1/2” value in the data set on Rattus norvegicus [1] was 4.47 h. The MRT with Rattus norvegicus [2] turned out to be 2 h. This molecule also returned a Vdss with Rattus norvegicus [3] of 4.5 L/kg.
On to `Cc1cccc(NC(=O)c2cc(Oc3cncnc3)cc(C)n2)n1`, for which the “beta t1/2” value in the data set on Rattus norvegicus [1] worked out at 1.75 h. Also, in the data set on Rattus norvegicus [2], the MRT is 0.65 h. In addition, the Vdss in the data set on Rattus norvegicus [3] was found to be 1.6 L/kg.

The term MRT denotes a mean duration of stay, worked out from the concentration-time curve. One may read the Vdss as the apparent volume that relates the amount in the body to the concentration in plasma or blood. As a reminder, the Tmax is the time from dosing to the highest level. The term Cmax denotes the peak of the concentration-time curve. What is called AUC is the area under the concentration-time curve, a measure of exposure. The clearance is the rate of elimination divided by the concentration. In general, Papp refers to the rate of passage across a membrane or cell layer, normalised by area and donor concentration.
